This note sets out measurements from paper PMC5771842 (Nature chemical biology, 2018).

Entries after “also recorded” stand apart in the source; their conditions may differ.

For one series, the system named is MC99IIIBΔTat-Rev HIV-1. Briefly: HIV cytoprotection assay. It is filed as cell-based. The settings on record: CEM 1A2 tat/rev++ cells. The method in brief:
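CEM 1A2 tat/rev++ cells, which die on HIV infection, grown in RPMI-1640 with 20% FBS, bicarbonate and antibiotic-antimycotic at 37°C, 5% CO2; 12,500 cells/well. Test compound added in DMSO, then HIV-1 MC99IIIBΔTat-Rev; 4-day incubation. MTT added for 1–2 h, formazan dissolved in DMSO, absorbance read at 590 nm. Triplicate per dose; infected, uninfected, media-only and AZT controls. IC50/CC50 estimated by eye.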

Series [1] relates to CEM 1A2 tat/rev++ T-cells. The experiment in a line: HIV cytoprotection assay. To be noted: CEM 1A2 T cells. In kind it is cell-based, human.

Turning to divamide C [Compound 3], in the series with MC99IIIBΔTat-Rev HIV-1, the “anti-HIV activity (cytoprotection), in words” value was “essentially inactive; also recorded: neither cytotoxic nor anti-HIV activities; also recorded: lacked any detectable cytoprotection”. For the same substance, the “cytotoxicity, in words” value in series [1] is listed as “neither cytotoxic nor anti-HIV activities”.
